Source: ChEMBL document CHEMBL4138089, “Novel Imidazo[4,5-c][1,2,6]thiadiazine 2,2-dioxides as antiproliferative trypanosoma cruzi drugs: Computational screening from neural network, synthesis and in vivo biological properties” (Eur J Med Chem, 2017)
Calls of active or inactive are those of the source. The rule behind the calls is not given here.

Key:
[1] = system: J774; assay: Cytotoxicity against mouse J774 cells assessed as reduction in cell viability after 48 hrs by MTT assay; assay type: cell-based; details: J774, 48 h
Outline: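 J774 macrophages, 37°C, 5% CO2, 48 h with compounds in DMSO at 100, 200 and 400 μM. Viability from mitochondrial activity by MTT/formazan.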

[2] = Selectivity index, ratio of IC50 for mouse J774 cells to IC50 for Trypanosoma cruzi Tulahuen 2 epimastigotes; assay type: toxicity; details: J774 cells versus Trypanosoma cruzi Tulahuen 2 epimastigotes, read-out: Ratio IC50
[3] = system: Trypanosoma cruzi; assay: Growth inhibition of Trypanosoma cruzi clone CL B5 epimastigotes at 25 uM after 72 hrs by beta-galactosidase reporter gene assay relative to control; assay type: functional; details: clone CL B5, 72 h, read-out: GI
[4] = system: Trypanosoma cruzi; assay: Antitrypanosomal activity against Trypanosoma cruzi Tulahuen 2 epimastigotes after 5 days; assay type: functional, organism-based; details: Tulahuen 2, 120 h
[5] = system: Trypanosoma cruzi; assay: Antitrypanosomal activity against Trypanosoma cruzi clone CL B5 epimastigotes at 25 uM after 72 hrs by beta-galactosidase reporter gene assay; assay type: functional, organism-based; details: clone CL B5, 72 h
[6] = system: Trypanosoma cruzi; assay: Growth inhibition of Trypanosoma cruzi Tulahuen 2 epimastigotes at 25 uM after 5 days relative to control; assay type: functional; details: Tulahuen 2, 120 h, read-out: GI
[7] = target: Cruzipain (Trypanosoma cruzi, UniProt P25779); assay: Inhibition of Trypanosoma cruzi cruzipain using Bz-Pro-Phe-Arg-p-NA as a chromogenic substrate preincubated for 10 mins followed by substrate addition measured for 5 mins by spectrophotometry
Outline: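 Cruzipain preincubated 10 min at ambient temperature in 50 mM Tris-HCl pH 7.6 with 10 mM mercaptoethanol and 25, 50 or 100 μM inhibitor (DMSO). Controls carry the same DMSO level and define 100% activity.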

[8] = Selectivity index, ratio of IC50 for mouse NCTC-929 cells to IC50 for Trypanosoma cruzi clone CL B5 epimastigotes; assay type: toxicity; details: read-out: Ratio IC50
[9] = system: Trypanosoma cruzi; assay: Growth inhibition of Trypanosoma cruzi clone CL B5 amastigotes harboring lacZ derived from infected mouse NCTC-929 cells at 25 uM after 7 days by beta-galactosidase reporter gene assay relative to control; assay type: functional; details: clone CL B5, NCTC-929, 168 h, read-out: GI
Outline: (§1)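 NCTC-929 fibroblasts seeded 10,000 cells/well in MEM, attached 2-3 h at 37°C, 5% CO2, then infected with NCTC-929-derived CL-B5 lacZ trypomastigotes (1:6 cells:parasites) for 24 h at 33°C. Washed in PBS, drug in DMSO added in fresh medium, 7 days at 33°C. CPRG (400 µM, pH 7.4, 3% Triton X-100) added, 3 h at 37°C, A595. PGIa computed against infected untreated wells after subtracting uninfected-cell background. IC50a derived from PGIa.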

[10] = system: Mus musculus; assay: Antitrypanosomal activity against bloodstream forms of Trypanosoma cruzi Y infected in NMRI mouse assessed as decrease in number of blood trypomastigotes at 100 mg/kg, po administerd for 5 consecutive days starting from day 5 post infection measured from 4th day of treatment; assay type: functional, organism-based
[11] = system: L929; assay: Cytotoxicity against mouse NCTC-929 cells assessed as reduction in cell viability after 48 hrs by resazurin dye-based assay; details: L929, 48 h
Outline: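 NCTC-929 fibroblasts, 15,000 cells/well in MEM, attached 3 h at 37°C/5% CO2, then compounds in fresh medium 48 h. Resazurin (2 mM stock in PBS, pH 7.0) added for 3 h more; fluorescence ex 535/em 590 nm. Growth and medium controls on each plate.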

[12] = target: Cruzipain (Trypanosoma cruzi) (UniProt P25779); assay: Inhibition of Trypanosoma cruzi cruzipain at 100 uM using Bz-Pro-Phe-Arg-p-NA as a chromogenic substrate preincubated for 10 mins followed by substrate addition measured for 5 mins by spectrophotometer relative to control
Outline: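 Cruzipain preincubated 10 min at ambient temperature in 50 mM Tris-HCl pH 7.6 with 10 mM mercaptoethanol and 25, 50 or 100 μM inhibitor (DMSO). Bz-Pro-Phe-Arg-p-NA then added at 150 μM final, A410 followed for 5 min. Controls carry the same DMSO level and define 100% activity.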

[13] = system: Trypanosoma cruzi; assay: Antitrypanosomal activity against Trypanosoma cruzi clone CL B5 amastigotes harboring lacZ infected in mouse NCTC-929 cells after 7 days by beta-galactosidase reporter gene assay; assay type: functional, organism-based; details: clone CL B5, NCTC-929, 168 h; outline: as §1
[14] = system: Salmonella typhimurium; assay: Genotoxicity in Salmonella typhimurium TA98 up to 500 ug/plate in absence of mouse liver S9 fraction by Ames test; assay type: toxicity, organism-based; details: salmonella enterica subsp. enterica serovar typhimurium
Outline: (§2)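 TA98 by direct plate incorporation on minimal glucose agar with Vogel-Bonner E; toxicity to the strain checked first. Compounds in DMSO, in triplicate, top dose 500 µg/plate; ± Aroclor-induced mouse liver S9 (500 µL). Positive controls 4-nitro-o-phenylenediamine 20.0 µg/plate (no S9), 2-aminofluorene 10.0 µg/plate (S9); DMSO negative. Manual revertant counts, mean of two experiments ±SD; mutagenic if ≥2× negative control at two consecutive doses.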

[15] = system: Salmonella typhimurium; assay: Genotoxicity in Salmonella typhimurium TA98 up to 500 ug/plate in presence of mouse liver S9 fraction by Ames test; assay type: toxicity, organism-based; details: salmonella enterica subsp. enterica serovar typhimurium; outline: as §2
[16] = system: Trypanosoma cruzi; assay: Antitrypanosomal activity against bloodstream forms of Trypanosoma cruzi Y infected in NMRI mouse assessed as mouse survival at 100 mg/kg, po administerd for 5 consecutive days starting from day 5 post infection; details: 720 h

Chain of Cruzipain (P25779 whole entry): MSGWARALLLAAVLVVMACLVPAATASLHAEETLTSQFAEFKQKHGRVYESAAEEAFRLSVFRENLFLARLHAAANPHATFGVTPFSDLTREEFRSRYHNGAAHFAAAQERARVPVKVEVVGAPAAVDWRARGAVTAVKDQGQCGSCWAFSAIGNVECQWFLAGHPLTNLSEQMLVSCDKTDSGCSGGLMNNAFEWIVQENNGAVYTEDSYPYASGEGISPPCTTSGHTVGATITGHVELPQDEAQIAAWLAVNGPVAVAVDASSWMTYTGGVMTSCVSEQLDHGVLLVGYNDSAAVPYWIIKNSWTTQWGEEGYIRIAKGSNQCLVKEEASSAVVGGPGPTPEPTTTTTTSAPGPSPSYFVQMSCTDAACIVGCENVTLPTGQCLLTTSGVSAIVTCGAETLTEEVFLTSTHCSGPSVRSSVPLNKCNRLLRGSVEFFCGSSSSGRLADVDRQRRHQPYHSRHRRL
Chain of Cruzipain (Trypanosoma cruzi) (P25779 123-467 limits assumed): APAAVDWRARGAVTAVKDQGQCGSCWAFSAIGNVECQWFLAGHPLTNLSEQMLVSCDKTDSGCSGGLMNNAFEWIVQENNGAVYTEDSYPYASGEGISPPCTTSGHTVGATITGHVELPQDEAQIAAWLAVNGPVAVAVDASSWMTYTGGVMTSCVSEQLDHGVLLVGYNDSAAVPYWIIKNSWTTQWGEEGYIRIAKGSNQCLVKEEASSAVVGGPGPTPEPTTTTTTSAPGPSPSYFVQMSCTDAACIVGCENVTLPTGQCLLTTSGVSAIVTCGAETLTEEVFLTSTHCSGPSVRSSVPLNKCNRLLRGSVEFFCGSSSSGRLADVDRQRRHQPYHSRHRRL

SMILES	IC50 [4] [µM]	selectivity ratio [2]	inhibition of growth at 25 µM [3] [%]	inhibition of growth at 25 µM [6] [%]	further results
NC1=NS(=O)(=O)Nc2nc(C3CCCCC3)[nH]c21	12.7 to 16.2	> 25	54.8	72.3	selectivity ratio [8]: > 102; IC50 [5]: 2.5 µM; IC50 [7]: 12 µM; inhibition of growth at 25 µM [9]: 0%; Activity [10]: inactive; IC50 [11]: > 256 µM
NC1=NS(=O)(=O)Nc2nc(-c3cccnc3)[nH]c21	> 25			37.5	
CC1CS(=O)(=O)CCN1/N=C/c1ccc([N+](=O)[O-])o1 (stereo unspecified) [NIFURTIMOX]		41	82.2		selectivity ratio [8]: > 71.1; IC50 [13]: < 0.5 µM; inhibition of growth at 25 µM [9]: 100%; IC50 [11]: > 256 µM
NC1=NS(=O)(=O)Nc2[nH]c(-c3ccccc3)nc21	> 25			39.6	
NC1=NS(=O)(=O)N(Cc2ccc(Cl)cc2)c2nc(C3CCCCC3)[nH]c21	> 25			0	
Cc1nc2c([nH]1)C(N)=NS(=O)(=O)N2	> 25			38.7	
NC1=NS(=O)(=O)N(Cc2ccccc2)c2nc(-c3ccccc3)n(Cc3ccccc3)c21	4.5	22	60.8	100	IC50 [1]: 100 µM; Activity [14]: Non-Toxic; selectivity ratio [8]: < 17.8; IC50 [5]: 3.6 µM; Activity [15]: Non-Toxic; IC50 [7]: 81 µM; survival at 100 mg/kg [16]: 87.5%; inhibition of growth at 25 µM [9]: 90.2%; Activity [10]: Active; IC50 [11]: < 64 µM
O=C(Cn1ccnc1[N+](=O)[O-])NCc1ccccc1 [BENZNIDAZOLE]			49		selectivity ratio [8]: > 9.4; IC50 [13]: 0.8 µM; inhibition of growth at 25 µM [9]: 100%; IC50 [11]: > 256 µM
NC1=NS(=O)(=O)Nc2nc(-c3ccc([N+](=O)[O-])o3)[nH]c21	> 25			31.3	

Continued, in another order:

IC50 [4] [µM]	SMILES	selectivity ratio [2]	inhibition of growth at 25 µM [3] [%]	inhibition of growth at 25 µM [6] [%]	further results
7	NC1=NS(=O)(=O)N(Cc2ccc(Cl)cc2)c2nc(-c3ccccc3F)[nH]c21	< 14.2	42.1	86.3	IC50 [1]: < 100 µM; IC50 [5]: > 25 µM; IC50 [7]: 86 µM
20.2	NC1=NS(=O)(=O)Nc2nc(-c3ccccc3F)[nH]c21			57.8	
26.2	CN1c2nc(-c3ccsc3)[nH]c2C(N)=NS1(=O)=O			46.3	
11.5	NC1=NS(=O)(=O)Nc2nc(CCc3ccccc3)[nH]c21	> 34.8	51.1	73.6	IC50 [1]: > 400 µM; selectivity ratio [8]: > 14.6; IC50 [5]: 17.5 µM; IC50 [11]: > 256 µM; inhibition [12]: 39%
28.7	NC1=NS(=O)(=O)N(Cc2ccccc2)c2nc(C3CCCCC3)n(Cc3ccccc3)c21			45.7	
28.5	CCc1nc2c([nH]1)C(N)=NS(=O)(=O)N2			43	
28.9	NC1=NS(=O)(=O)Nc2nc(C3CCCC3)[nH]c21			42.2	
12.7 to 16.2	NC1=NS(=O)(=O)Nc2nc(Cc3ccccc3)[nH]c21	> 31	17.7	59.7	Activity [14]: Non-Toxic; IC50 [5]: > 25 µM; Activity [15]: Non-Toxic; IC50 [7]: 23 µM
16.7	CN1c2nc(-c3ccccc3)[nH]c2C(N)=NS1(=O)=O	7.7	11.3	58	IC50 [1]: 128 µM; Activity [14]: Non-Toxic; IC50 [5]: > 25 µM; Activity [15]: Non-Toxic; inhibition [12]: 27.4%
29.5	NC1=NS(=O)(=O)N(Cc2ccccc2)c2nc(-c3ccccc3)[nH]c21			41.6	
28.5	CN(C)c1ccc(-c2nc3c([nH]2)C(N)=NS(=O)(=O)N3)cc1			42.8	
22.2	NC1=NS(=O)(=O)Nc2nc(-c3ccsc3)[nH]c21			51.3	
20.3	NC1=NS(=O)(=O)Nc2nc(C3CCOC3)[nH]c21 (stereo unspecified)			56.4	
